# Bioassay records as filed in PubChem.
# A selection: hits, their analogues and other compounds. The true share with any hit is near 2%.
# CHRM5 PAM: CHRM5 positive allosteric modulation; CHO-K1 hM5, Fluo-8 calcium, ACh EC20 PAM; 0% = ACh EC20, 100% = ACh EC100; activation, % at 3 µM; hit rate 0.3% among 360,000; AID 624038;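 active means activation above the run cutoff, the mean activation of all test compounds plus 3 SD, cut at about 18% in these data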
#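 Replicates: One well per compound, no replicates | System: Human M5 receptor in CHO-K1 cells | Benchmarks: Low control EC20 acetylcholine (0%), high control EC100 acetylcholine (100%) | Probe or stimulus: Acetylcholine, EC20 level | Times: Fluo-8 loading 80 min at 37 °C plus 30 min room temperature | Signal: Intracellular calcium via Fluo-8 fluorescence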
# CHRM1 agonist: activates human CHRM1 receptor | CHO-K1 hM1, Fluo-8 calcium fluorescence, agonist mode; 0% DMSO, 100% acetylcholine EC100 | hit rate 0.33% among 360,000 | activation, % at 3 µM;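 active means activation above the run's mean compound activation plus 3 SD, cut at about 16% in these data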;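 further: peak over basal fluorescence ratio within a 140 s kinetic read after compound addition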
# Target sequence (P11229 whole entry, looked up): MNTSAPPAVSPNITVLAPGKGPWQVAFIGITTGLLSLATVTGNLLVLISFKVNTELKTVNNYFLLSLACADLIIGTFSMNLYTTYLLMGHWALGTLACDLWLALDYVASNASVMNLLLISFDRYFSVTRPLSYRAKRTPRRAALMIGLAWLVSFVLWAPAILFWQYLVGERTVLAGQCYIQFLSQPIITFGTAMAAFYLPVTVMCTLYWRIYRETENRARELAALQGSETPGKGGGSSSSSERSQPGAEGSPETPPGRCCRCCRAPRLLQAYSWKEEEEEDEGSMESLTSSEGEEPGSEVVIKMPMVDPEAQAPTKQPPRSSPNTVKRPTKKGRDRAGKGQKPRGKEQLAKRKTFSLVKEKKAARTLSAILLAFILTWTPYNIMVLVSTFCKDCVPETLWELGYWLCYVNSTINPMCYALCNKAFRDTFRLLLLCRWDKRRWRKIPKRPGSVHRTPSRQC
# M5 antag: CHRM5 antagonism in calcium assay | P08912 | hit rate 0.59% among 360,000 | inhibition, % at 3 µM | CHO-hM5 cells, Fluo-8 calcium fluorescence, ACh EC80 | AID 624040;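 active means inhibition above a per-plate cutoff, the mean of that plate's test compounds plus 3 SD, cut at about 27% in these data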;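 further: 0% = acetylcholine EC80 with DMSO and 100% = DMSO without agonist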
# M5 ag: CHRM5 agonism in calcium assay | P08912 | CHO-K1 hM5 cells, Fluo-8 calcium fluorescence; 0% DMSO wells, 100% maximal acetylcholine response | AID 624037 | activation, % at 3 µM | hit rate 0.19% among 360,000;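 active means activation above the run's mean over test compounds plus 3 SD, cut at about 23% in these data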;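 further: signal is peak over basal fluorescence ratio across the kinetic read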
# CHRM1 PAM: positive allosteric modulators of human M1 muscarinic receptor. activation, % at 3 µM. hit rate 0.088% among 360,000. CHO-K1 hM1, Fluo-8 calcium fluorescence, ACh EC20; 0% = ACh EC20, 100% = maximal ACh; in the data active means activation above about 19%, passing the limit was not always enough
# CHRM1 antagonist: blocks human M1 muscarinic receptor. CHO-K1 hM1, Fluo-8 calcium fluorescence, ACh EC80 antagonist. P11229. AID 588852. hit rate 1.3% among 360,000. inhibition, % at 3 µM;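 active means percent inhibition above its own plate's cutoff, namely the mean of that plate's compound wells plus 3 SD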;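 further: peak over basal fluorescence ratio during 140 s after agonist addition; 0% = ACh EC80 plus DMSO and 100% = DMSO alone without agonist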
# Numbers without * were called inactive; · = not tested or not shown.
SMILES,CHRM5 PAM,CHRM1 agonist,M5 antag,M5 ag,CHRM1 PAM,CHRM1 antagonist
CSc1nc(C)c(C(=O)C[n+]2ccccc2)cc1C#N,10,-7,-2,-9,-14,28*
CCCOC(=O)c1ccc(Oc2coc3c(CN(CC)CC)c(O)ccc3c2=O)cc1,-9,-11,-10,-10,-26,89*
Cc1nc(Cc2nnc(SC(C)C(=O)Nc3ccccc3)o2)cs1 (centres undefined),2,-2,-6,0,13,-26
COc1ccc(CN2CCC3CC2c2cc(-c4cccc(C)c4)ccc23)cc1 (centres undefined),-4,0,11,3,0,-2
CN(C)CCNC(=O)c1cccc(S(=O)(=O)Nc2ccc(F)cc2)c1,8,-10,0,-4,1,6
O=C(CCCC1=NS(=O)(=O)c2ccccc2N1)N1CCN(c2ccccc2)CC1,-7,-1,0,-4,0,0
O=C(NCCN1CCOCC1)c1ccc2c(c1)N(Cc1ccc(Cl)cc1)C(=O)CS2,-5,-11,-1,-6,-29,28*
CC(C)NC(=O)c1ccc(CN2CCC(Cc3ccccc3)CC2)cc1,-24,-8,6,-23,-27,84*
CN1CCN(C2Cc3ccc(F)cc3Sc3cc(F)c(Cl)cc32)CC1 (centres undefined),-20,-6,10,-15,-14,29
COc1cc(C(C)=O)ccc1OCC(=O)N1CCC(Cc2ccccc2)CC1,3,-3,-1,0,12,-19
CCC(C(=O)Nc1ccc(C(=O)N2CCCC2)cc1)c1ccccc1 (centres undefined),-16,18*,17,23,-8,13
OC(COC(c1ccccc1)c1ccccc1)CN1CCN(c2ccccn2)CC1 (centres undefined),-14,-8,8,-7,-26,42*
Cc1cc(Nc2ccc(Cl)cc2)nc(NCc2ccccc2)n1,1,1,7,9,7,3
CC(C)N1CCCC(C)(C(=O)Nc2nc3ccccc3[nH]2)C1 (centres undefined),1,-2,-4,-1,16,-24
COc1ccc(CCNC(=O)c2ccc(CN3CCC(Cc4ccccc4)CC3)cc2)cc1,-8,-7,5,-7,-10,-1
O=C(NCC[C@@H]1CC[C@@H](NS(=O)(=O)c2ccccc2)[C@@H](CO)O1)c1cc(Cl)cc(Cl)c1,-2,·,8,1,·,·
O=C1Nc2ccccc2C(=O)N2[C@H](c3ccccc3)[C@@H]3C(=O)N(Cc4ccccc4)C(=O)[C@@H]3[C@H]12,-2,23*,18,1,9,-8
Cc1ccccc1S(=O)(=O)c1c(C)cc(C)n(C(C)C)c1=O,22*,-1,-11,-5,7,-30
OC1(CC#CCN2CCCCC2)c2ccccc2-c2ccccc21,-18,-7,11,-20,-27,55*
COC(=O)C(NC(=O)C(CC(C)C)NC(=O)C1CCC(C)CC1)C(C)C (centres undefined),36*,-1,36*,2,5,3
COC(=O)C(C#N)(CCC(=O)c1ccccc1)CCC(=O)c1ccccc1,-4,-2,-2,2,10,-15
N#Cc1ccccc1Sc1ccccc1C(=O)NCC(c1ccco1)N1CCCC1 (centres undefined),-26,-7,4,-7,-23,37*
O=C(NCc1ccccc1)C(c1ccc(C(F)(F)F)cc1)n1c(=O)c(-c2cc3ccccc3[nH]2)nc2ccccc21 (centres undefined),1,·,-6,4,·,·
CCOC(=O)c1cnc2ccc(OC)cc2c1NCc1ccccc1,-7,-9,1,-3,-6,13
O=C(Nc1ccc(Cl)cc1)N1CCN(c2ccc3nnc(-c4ccc(F)cc4)n3n2)CC1,4,-15,1,3,-31,42*
SMILES,CHRM5 PAM,CHRM1 agonist,M5 antag,M5 ag,CHRM1 PAM,CHRM1 antagonist
Cc1ccc(C(=O)N2CCc3cc4c(cc3C2C)OCCCO4)cc1 (centres undefined),1,-4,1,-6,-12,13
CCOc1ccc2c(c1)sc(N)[n+]2Cc1cc(C)cc2cccnc12,-8,-7,8,0,-24,70*
CCCN(Cc1cc2ccccc2[nH]c1=O)C(=O)c1cccc([N+](=O)[O-])c1,6,0,-3,1,18,-22
COc1cccc(C(CCc2cc(OC)c(OC)c(OC)c2)NC(C)=O)c1 (centres undefined),-5,1,12,4,6,-16
OC(CSc1ccccc1)CN1CCN(c2cccc(Cl)c2)CC1 (centres undefined),-22,25*,15,-9,-3,-8
O=C(Nc1ccc(N2CCOCC2)cc1)C1(c2ccc(Cl)cc2)CCC1,-2,17*,3,18,10,-19
Cc1ccc(Cn2ccc(=O)c(OCc3ccccc3)c2C)cc1,22*,2,-2,4,6,-7
COc1ccc(C[C@H]2CN3C(=NC[C@H]3C)N2CCNC(=O)c2ccc(C)c(Br)c2)cc1,-26,-11,17,-9,-33,76*
COC(=O)[C@H](CC(C)C)NC(=O)/C=C/[C@H]1O[C@@H](n2ccc(=O)[nH]c2=O)[C@H](O)[C@@H]1O,-3,-2,11,5,-2,-5
C/C(=N/NC(=O)Nc1ccccc1)c1ccc(C)cc1,-3,-7,13,-3,8,-7
CCOc1ccc(NC(=O)CN(C)C(=O)c2cccnc2Sc2ccc(C)c(C)c2)cc1OCC,22*,1,-2,2,13,-4
CCCCNC(=O)C1(C)CCCCCN1Cc1cc2ccccc2o1 (centres undefined),-2,-4,5,0,-1,4
C=CCn1c(SCC(=O)NCc2ccccc2)nnc1C1CCCCC1,25*,8,-6,-2,4,-2
c1ccc(CNc2nc(NCc3ccccc3)c3sccc3n2)cc1,-21,32*,44*,32*,-31,56*
O=[N+]([O-])c1ccc(/C=C/C2=NN(c3ccccc3)C(c3ccco3)C2)o1 (centres undefined),-24,66*,52*,58*,-15,60*
Cc1nnc(SCC(=O)c2cc(C)n(-c3ccc4c(c3)OCO4)c2C)s1,-11,-1,27*,-1,-8,3
CC(=O)NNc1nc(-c2ccc(C)cc2)cs1,-1,-9,2,-3,8,-4
Fc1ccccc1N1CCN(C(c2ccnc3ccccc23)c2nnnn2-c2ccc3c(c2)OCCO3)CC1 (centres undefined),-10,·,-4,-3,·,·
O=C(O)Cc1ccc2ccc3ccccc3c2c1,19*,1,-17,3,19,-22
